Results on 18 molecules are retold here after ChEMBL document CHEMBL1128174, “Enhanced D1 affinity in a series of piperazine ring substituted 1-piperazino-3-arylindans with potential atypical antipsychotic activity” (J Med Chem, 1995).

By IC50 is commonly meant the concentration needed to halve the response being measured.

A value given as a limit tells only on which side of the number the result lay.

For experiment [1], the target named is T1, Adrenergic receptor alpha-1 (Rattus norvegicus, UniProt P15823+P23944+P43140).
T1 sequence (P15823 whole entry): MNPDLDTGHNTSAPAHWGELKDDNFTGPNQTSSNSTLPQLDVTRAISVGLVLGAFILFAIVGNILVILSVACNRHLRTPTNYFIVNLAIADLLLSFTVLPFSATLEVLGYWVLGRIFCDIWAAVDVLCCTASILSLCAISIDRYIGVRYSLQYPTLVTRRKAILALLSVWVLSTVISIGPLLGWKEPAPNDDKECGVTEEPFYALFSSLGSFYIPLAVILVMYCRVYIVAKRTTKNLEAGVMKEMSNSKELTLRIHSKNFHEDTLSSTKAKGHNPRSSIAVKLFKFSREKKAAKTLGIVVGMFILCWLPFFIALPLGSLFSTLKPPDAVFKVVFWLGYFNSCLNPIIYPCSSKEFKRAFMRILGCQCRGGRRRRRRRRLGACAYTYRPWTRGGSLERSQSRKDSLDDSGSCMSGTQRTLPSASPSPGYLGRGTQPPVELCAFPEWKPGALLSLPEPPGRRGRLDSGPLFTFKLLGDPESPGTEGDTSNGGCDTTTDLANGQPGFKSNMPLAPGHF
T1 sequence (P23944 whole entry): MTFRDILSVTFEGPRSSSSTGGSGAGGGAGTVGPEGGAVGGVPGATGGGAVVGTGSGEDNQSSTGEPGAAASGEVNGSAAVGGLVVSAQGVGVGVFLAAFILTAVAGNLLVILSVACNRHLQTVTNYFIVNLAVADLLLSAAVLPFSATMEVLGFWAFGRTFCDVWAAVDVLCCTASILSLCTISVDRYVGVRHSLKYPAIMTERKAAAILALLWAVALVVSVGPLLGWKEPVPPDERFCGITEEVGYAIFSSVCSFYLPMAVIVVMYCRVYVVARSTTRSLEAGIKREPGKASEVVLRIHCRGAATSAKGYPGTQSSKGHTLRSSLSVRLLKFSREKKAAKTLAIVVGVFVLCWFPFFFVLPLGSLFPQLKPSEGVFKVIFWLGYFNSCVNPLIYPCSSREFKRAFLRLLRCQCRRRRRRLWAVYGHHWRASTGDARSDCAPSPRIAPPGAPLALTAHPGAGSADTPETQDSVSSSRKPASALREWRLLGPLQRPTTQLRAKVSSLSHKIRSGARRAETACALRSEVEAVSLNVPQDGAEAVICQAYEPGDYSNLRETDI
T1 sequence (P43140 whole entry): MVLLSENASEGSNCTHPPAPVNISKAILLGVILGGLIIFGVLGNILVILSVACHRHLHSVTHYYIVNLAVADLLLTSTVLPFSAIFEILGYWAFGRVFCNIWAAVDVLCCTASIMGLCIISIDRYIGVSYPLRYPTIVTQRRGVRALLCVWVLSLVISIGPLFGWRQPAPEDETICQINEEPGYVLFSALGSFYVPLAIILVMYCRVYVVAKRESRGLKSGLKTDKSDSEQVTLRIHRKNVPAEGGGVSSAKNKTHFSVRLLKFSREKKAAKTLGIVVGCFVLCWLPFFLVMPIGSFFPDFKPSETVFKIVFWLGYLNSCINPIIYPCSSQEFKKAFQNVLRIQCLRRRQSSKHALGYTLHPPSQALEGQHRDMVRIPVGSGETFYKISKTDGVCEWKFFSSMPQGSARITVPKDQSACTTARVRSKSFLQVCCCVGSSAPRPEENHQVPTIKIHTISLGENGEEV
The experiment can be described thus: Binding affinity against Alpha-1 adrenergic receptor, activity is expressed as IC50 values. The experiment is classed as protein assay.

The species entered for a further experiment is Mus musculus. Put plainly: Antagonism of methyl phenidate-induced gnawing behavior in mice. The experiment is classed as functional. The essentials: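 Test compound given ip (or sc) 2 h before methyl phenidate (60 mg/kg); mice housed in pairs on corrugated cardboard in gnawing cages, 5–9 pairs per dose.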
The species entered for experiment [2] is Rattus norvegicus. Put plainly: Cataleptogenic effect in rats. The experiment is classed as functional. The essentials:
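Rats scored on a vertical wire grid hourly 1–6 h after dosing; catalepsy counted when immobility lasted at least 15 s.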

A further experiment concerns the target D(2) dopamine receptor (Rattus norvegicus, UniProt P61169). The experiment can be described thus: Binding affinity against dopamine receptor D2.
The target in experiment [3] is T2, D(1A) dopamine receptor (Rattus norvegicus, UniProt P18901). The experiment can be described thus: The compound was tested for the binding affinity against Dopamine receptor D1 activity is expressed as IC50 values. The gist of the method: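 [3H]SCH 23390 displaced from rat striatal membrane preparations; IC50 read from log-concentration–effect curves, two complete curves of five test concentrations run in triplicate over three decades.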
T2 sequence (P18901 whole entry): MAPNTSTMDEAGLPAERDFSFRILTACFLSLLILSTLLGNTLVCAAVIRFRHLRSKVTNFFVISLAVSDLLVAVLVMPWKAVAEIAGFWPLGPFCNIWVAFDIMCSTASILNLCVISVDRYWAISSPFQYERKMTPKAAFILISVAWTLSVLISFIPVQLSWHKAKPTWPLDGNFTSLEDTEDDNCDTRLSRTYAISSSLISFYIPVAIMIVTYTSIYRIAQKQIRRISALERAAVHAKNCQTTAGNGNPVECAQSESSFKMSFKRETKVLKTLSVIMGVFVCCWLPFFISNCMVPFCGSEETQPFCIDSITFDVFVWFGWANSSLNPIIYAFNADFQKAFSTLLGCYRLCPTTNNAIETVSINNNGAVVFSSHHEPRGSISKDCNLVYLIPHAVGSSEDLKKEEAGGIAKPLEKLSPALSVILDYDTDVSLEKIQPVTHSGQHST

The species named for experiment [4] is Rattus norvegicus. The experiment can be described thus: In vitro inhibition of [3H]5-HT uptake in rat brain (minus pons, medulla oblongata and cerebellum) homogenates. The experiment is classed as functional.
The species named for experiment [5] is Rattus norvegicus. Put plainly: In vitro inhibition of [3H]NE uptake in rat occipital lobe (plus temporal cortex) homogenates. The experiment is classed as functional.
For experiment [6], the species on record is Rattus norvegicus. Put plainly: In vitro inhibition of [3H]dopamine uptake in rat corpus striatum homogenates. In kind it is functional.
The target of experiment [7] is 5-hydroxytryptamine receptor 2A (Rattus norvegicus, UniProt P14842). The experiment can be described thus: Binding affinity for 5-hydroxytryptamine 2A receptor, activity is expressed as IC50 values.
Sequence of 5-hydroxytryptamine receptor 2A (P14842 whole entry): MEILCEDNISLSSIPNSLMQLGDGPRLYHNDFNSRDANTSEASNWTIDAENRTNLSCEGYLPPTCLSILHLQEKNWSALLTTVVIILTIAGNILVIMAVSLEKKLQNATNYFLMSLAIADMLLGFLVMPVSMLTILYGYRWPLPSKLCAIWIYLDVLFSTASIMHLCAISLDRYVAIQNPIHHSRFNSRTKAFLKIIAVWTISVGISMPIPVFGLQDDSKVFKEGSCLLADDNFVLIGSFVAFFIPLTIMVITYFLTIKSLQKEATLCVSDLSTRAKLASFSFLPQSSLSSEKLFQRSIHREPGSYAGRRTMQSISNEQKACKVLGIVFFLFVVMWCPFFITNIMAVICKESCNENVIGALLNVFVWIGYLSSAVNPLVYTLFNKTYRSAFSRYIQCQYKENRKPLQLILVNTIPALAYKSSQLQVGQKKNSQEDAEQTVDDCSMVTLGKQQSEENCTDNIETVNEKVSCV
In experiment [8] the target is T2, D(1A) dopamine receptor. Put plainly: Binding affinity for dopamine receptor D1, activity is expressed as IC50 values.
Setting [9] is: Rattus norvegicus, read-out: ED50.

Sequence of D(2) dopamine receptor (P61169 whole entry): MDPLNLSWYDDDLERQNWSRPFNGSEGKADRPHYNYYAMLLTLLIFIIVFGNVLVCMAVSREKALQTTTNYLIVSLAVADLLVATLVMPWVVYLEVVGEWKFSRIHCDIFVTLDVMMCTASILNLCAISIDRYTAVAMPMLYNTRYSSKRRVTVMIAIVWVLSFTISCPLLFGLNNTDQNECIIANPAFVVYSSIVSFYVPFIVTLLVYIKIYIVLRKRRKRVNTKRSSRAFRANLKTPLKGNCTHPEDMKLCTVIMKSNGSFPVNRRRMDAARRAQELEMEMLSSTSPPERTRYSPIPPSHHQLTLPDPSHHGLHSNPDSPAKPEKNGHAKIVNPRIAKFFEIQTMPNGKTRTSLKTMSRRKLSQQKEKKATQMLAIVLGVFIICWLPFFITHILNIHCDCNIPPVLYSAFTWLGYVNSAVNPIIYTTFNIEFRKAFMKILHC

With `CN1CCN(C2CC(c3ccsc3)c3ccc(Cl)cc32)CC1(C)C` (stereo not given), the IC50 in [1] stood at 14 nM. In addition, the ED50 in the experiment filed under Mus musculus (Mus musculus, read-out: ED50) was 1.3 µmol/kg; in the experiment listed under Rattus norvegicus [2] (setting [9]) it was 44 µmol/kg.

In experiment [1], `CN1CCN(C2CC(c3ccc(F)cc3)c3cc(Cl)ccc32)CC1(C)C` (stereo not given) registered an IC50 of 94 nM. Also, in the experiment listed under Mus musculus (Mus musculus, read-out: ED50), the ED50 is more than 110 µmol/kg.

As to `CN1CCN(C2CC(c3ccc(F)cc3)c3cccc(F)c32)CC1(C)C` (stereo not given), the IC50 in [1] worked out at 15 nM. In addition, the ED50 is 6.9 µmol/kg in the experiment filed under Mus musculus (Mus musculus, read-out: ED50) and more than 90 µmol/kg in the experiment filed under Rattus norvegicus [2] (setting [9]).

As to `CN1CCN(C2CC(c3ccccc3)c3ccccc32)CC1` (stereo not given), the IC50 at D(2) dopamine receptor worked out at 690 nM; at D(1A) dopamine receptor [3] it was 480 nM.

Regarding `OCCN1CCN(C2CC(c3ccc(F)cc3)c3ccc(Cl)cc32)CC1` (stereo not given), at D(1A) dopamine receptor [3], the IC50 amounted to 8.3 nM.

`OCCN1CCN(C2CC(c3ccc(F)cc3)c3cc(Cl)ccc32)CC1` (stereo not given) had an IC50 at D(1A) dopamine receptor [3] of 1800 nM.

In the case of `OCCN1CCN(C2CC(c3ccc(F)cc3)c3c(Cl)cccc32)CC1` (stereo not given), on D(1A) dopamine receptor [3], the IC50 turned out to be 2000 nM.

Regarding `CN1CCN(C2CC(c3ccccc3)c3ccc(Cl)cc32)CC1(C)C` (single isomer, unassigned; (-)), the IC50 in the experiment filed under Rattus norvegicus [4] is 4000 nM; in the experiment filed under Rattus norvegicus [5] it was 1700 nM; on D(2) dopamine receptor, 9.5 nM; in the experiment listed under Rattus norvegicus [6], 390 nM; in experiment [1], 10 nM; in experiment [7], 4.4 nM. The IC50 at D(1A) dopamine receptor [8] came to 1.1 nM. In addition, the ED50 was 8.8 µM/kg in the experiment listed under Mus musculus and more than 85 µM/kg in the experiment listed under Rattus norvegicus [2].

As for `CC1(C)CN(C2CC(c3ccsc3)c3ccc(Cl)cc32)CCN1` (single isomer, unassigned; (-)), the IC50 in the experiment listed under Rattus norvegicus [4] was determined as 4500 nM; in the experiment filed under Rattus norvegicus [5], 4000 nM; on D(2) dopamine receptor, 7.1 nM; in the experiment filed under Rattus norvegicus [6], 2700 nM; in experiment [1], 25 nM; in experiment [7], 1.9 nM. Further, the IC50 on D(1A) dopamine receptor [8] turned out to be 0.84 nM. Moreover, the ED50 in the experiment listed under Mus musculus (Mus musculus, read-out: ED50) is 11 µmol/kg; in the experiment filed under Rattus norvegicus [2] (setting [9]) it was more than 49 µmol/kg.

As to `CN1CCN(C2CC(c3ccccc3)c3ccc(Cl)cc32)CC1(C)C` (stereo in doubt; 38), the IC50 in experiment [1] turned out to be 23 nM. The ED50 is 24 µM/kg in the experiment filed under Mus musculus and more than 76 µmol/kg in the experiment filed under Rattus norvegicus [2] (setting [9]).

In [1], `CN1CCN(C2CC(c3ccc(F)cc3)c3ccc(F)cc32)CC1(C)C` (stereo in doubt; 40) displayed an IC50 of 12 nM. For the same molecule, the ED50 in the experiment filed under Mus musculus is 2.1 µM/kg; in the experiment listed under Rattus norvegicus [2], more than 68 µM/kg.

`CC1(C)CN(C2CC(c3ccc(F)cc3)c3ccc(Cl)cc32)CCN1` (stereo in doubt; 41) returned an IC50 in experiment [1] of 39 nM. The ED50 in the experiment listed under Mus musculus (Mus musculus, read-out: ED50) is 6.7 µmol/kg; in the experiment filed under Rattus norvegicus [2] (setting [9]), more than 48 µmol/kg.

`CN1CCN(C2CC(c3ccccc3)c3ccc(Cl)cc32)CC1(C)C` (stereo in doubt; (+)-38): the IC50 in the experiment listed under Rattus norvegicus [4] (Rattus norvegicus) was 5300 nM; in the experiment filed under Rattus norvegicus [5] it was 26 nM; at D(2) dopamine receptor, 260 nM; in the experiment filed under Rattus norvegicus [6], 7.5 nM; in [7] it was 68 nM; on D(1A) dopamine receptor [8] it was 15 nM.

In the case of `CN1CCN(C2CC(c3ccc(F)cc3)c3ccc(F)cc32)CC1(C)C` (stereo in doubt; (+)-40), the IC50 is 3700 nM in the experiment listed under Rattus norvegicus [4]; 20 nM in the experiment listed under Rattus norvegicus [5]; 1500 nM on D(2) dopamine receptor; 7.1 nM in the experiment listed under Rattus norvegicus [6]; 360 nM in experiment [7]; 88 nM at D(1A) dopamine receptor [8].

For `CC1(C)CN(C2CC(c3ccsc3)c3ccc(Cl)cc32)CCN1` (stereo in doubt; (+)-54), the IC50 in the experiment filed under Rattus norvegicus [4] turned out to be 2000 nM; in the experiment filed under Rattus norvegicus [5], 73 nM; at D(2) dopamine receptor, 6700 nM; in the experiment listed under Rattus norvegicus [6], 27 nM; in experiment [7] it was 1100 nM; on D(1A) dopamine receptor [8], 440 nM.

Regarding `CN1CCN(C2CC(c3ccc(F)cc3)c3ccccc32)CC1(C)C` (stereo in doubt; (-)-39), the IC50 in the experiment listed under Rattus norvegicus [4] is 10000 nM; in the experiment listed under Rattus norvegicus [5] it was 17000 nM; at D(2) dopamine receptor it was 12 nM; in the experiment filed under Rattus norvegicus [6] it was 5200 nM; in [1], 4.4 nM; in experiment [7], 2.9 nM. The molecule also returned a half-maximal inhibitory concentration (IC50) on D(1A) dopamine receptor [8] of 2.5 nM. For the same molecule, the figures for the ED50 in the experiment listed under Mus musculus and in the experiment listed under Rattus norvegicus [2] were 7.2 µM/kg and more than 44 µM/kg, respectively.

In the case of `CN1CCN(C2CC(c3ccc(F)cc3)c3ccc(F)cc32)CC1(C)C` (stereo in doubt; (-)-40), the IC50 is 12000 nM in the experiment filed under Rattus norvegicus [4]; more than 10000 nM in the experiment filed under Rattus norvegicus [5]; 6.8 nM at D(2) dopamine receptor; 4000 nM in the experiment listed under Rattus norvegicus [6]; 4.7 nM in experiment [1]; 1.9 nM in experiment [7]. Moreover, at D(1A) dopamine receptor [8], the IC50 is 0.71 nM. Besides, the values for the ED50 in the experiment listed under Mus musculus and in the experiment listed under Rattus norvegicus [2] (setting [9]) were 1 µM/kg and 42 µmol/kg, respectively.

In the case of `CC1(C)CN(C2CC(c3ccc(F)cc3)c3ccc(Cl)cc32)CCN1` (stereo in doubt; (-)-41), the IC50 in the experiment listed under Rattus norvegicus [4] was determined as 1800 nM; in the experiment filed under Rattus norvegicus [5], 2200 nM; on D(2) dopamine receptor, 9 nM; in the experiment filed under Rattus norvegicus [6], 400 nM; in [1], 12 nM; in experiment [7], 3.7 nM. For the same molecule, the IC50 at D(1A) dopamine receptor [8] is 1.1 nM. Further, the ED50 was 5.6 µM/kg in the experiment listed under Mus musculus and more than 84 µM/kg in the experiment filed under Rattus norvegicus [2].
